For data set [1], the system named is MIA PaCa-2. The experiment in a line: Cytotoxicity against human MIAPaCa2 cells assessed as decrease in cell viability after 48 hrs by MTS assay. The data set is classed as functional. The note with it: MIA PaCa-2, 48 h. Summed up: (§1)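 Cells were seeded at equal numbers and, after 24 h, exposed to compounds (0–30 µM) for 48 h. MTS reagent (20% v/v) was then added for 1–4 h, and OD490 was read. Cell-free medium wells served as blanks. Media were DMEM/F12 + 10% FBS for BT-474; DMEM + 10% FBS for DU-145 and MDA-MB-231; and DMEM + 10% FBS + 2.5% horse serum for MiaPaCa-2. Values are mean ± SD, n=6.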
For orientation: Tetrazolium dyes change colour on reduction, which living cells bring about.

In data set [2] the test system is DU-145. Description: Cytotoxicity against human DU145 cells assessed as decrease in cell viability after 48 hrs by MTS assay. The conditions noted are these: DU-145, 48 h. It counts as functional. The essentials: as §1
In data set [3] the test system is BT-474. Description: Cytotoxicity against human BT474 cells assessed as decrease in cell viability after 48 hrs by MTS assay. The data set is classed as functional. The conditions noted are these: BT-474, 48 h. The essentials:
as §1

In data set [4] the test system is MDA-MB-231. The experiment in a line: Cytotoxicity against human MDA-MB-231 cells assessed as decrease in cell viability after 48 hrs by MTS assay. The data set is classed as functional. The conditions noted are these: MDA-MB-231, 48 h. The essentials: as §1
For data set [5], the system named is MIA PaCa-2. Description: Cytotoxicity against human MIAPaCa2 cells assessed as cell death at 2 to 25 times CC50 after 48 hrs by MTS assay. It counts as functional. The essentials:
(§2)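 Equal numbers of cells were plated. After 24 h they were exposed to compounds (0–30 µM) for 48 h, then given MTS reagent (20% v/v) for 1–4 h. OD490 was read against cell-free blank wells; mean ± SD of 6 determinations. Media: BT-474 in DMEM/F12 + 10% FBS; DU-145, JIMT-1 and MDA-MB-231 in DMEM + 10% FBS; MiaPaCa-2 in DMEM + 10% FBS + 2.5% horse serum; PC-3 in F12K + 10% FBS; all with penicillin/streptomycin.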

Data set [6] deals with DU-145. Description: Cytotoxicity against human DU145 cells assessed as cell death at 2 to 25 times CC50 after 48 hrs by MTS assay. It counts as functional. Summed up: as §2
Data set [7] deals with BT-474. Description: Cytotoxicity against human BT474 cells assessed as cell death at 2 to 25 times CC50 after 48 hrs by MTS assay. It counts as functional. Summed up: as §2
Data set [8] deals with MDA-MB-231. Description: Cytotoxicity against human MDA-MB-231 cells assessed as cell death at 2 to 25 times CC50 after 48 hrs by MTS assay. It counts as functional. Summed up:
as §2

Data set [9] relates to PC-3. The experiment in a line: Cytotoxicity against human PC3 cells assessed as cell death at 2 to 25 times CC50 after 48 hrs by MTS assay. The data set is classed as functional. The essentials: as §2
Data set [10] deals with JIMT-1. The experiment in a line: Cytotoxicity against human JIMT1 cells assessed as cell death at 2 to 25 times CC50 after 48 hrs by MTS assay. The data set is classed as functional. Summed up:
as §2

In data set [11] the test system is BT-474. Description: Disruption of cancer stem cells spheroids derived from human BT474 cells at 20 uM after 3 days by microscopic analysis. The data set is classed as functional, cell-based. The essentials:
(§3)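 Cancer stem cells were isolated from BT-474 by ALDH1 activity. Equal numbers were seeded in ultra-low-adhesion wells and grown to spheroids. Spheroids were then incubated with or without compounds for 3 days. Spheroid integrity was assessed by light microscopy (×10). Viability was measured in parallel by MTS.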

Data set [12] deals with BT-474. The experiment in a line: Cytotoxicity against cancer stem cells derived from human BT474 cells assessed as cancer stem cell death at 7.5 uM after 3 days by MTS assay. It counts as functional. Summed up:
(§4)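 CSCs were isolated from BT-474 using ALDH1 activity as the stemness marker. They were grown in ultra-low adhesion wells for 4 days to form spheroids. Spheroids were then exposed to compounds (0–20 µM) for 3 days. Viability was read by MTS assay and expressed as % of untreated control.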

The test system of data set [13] is BT-474. The experiment in a line: Cytotoxicity against cancer stem cells derived from human BT474 cells assessed as cancer stem cell death at 20 uM after 3 days by MTS assay. The data set is classed as functional. Summed up:
as §4

The subject of data set [14] is DU-145. The experiment in a line: Cytotoxicity against human DU145 cells assessed as decrease in cell viability up to 8 uM after 48 hrs in absence of pan-caspase inhibitor QVD-OPh by MTS assay. The data set is classed as functional, cell-based. The essentials:
(§5)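 DU-145 and JIMT-1 cells (DMEM + 10% FBS) were treated with compounds with or without the pan-caspase inhibitor QVD-OPh (40 µM). Viability was read by MTS: cells were seeded, treated 24 h later for 48 h, given MTS (20% v/v) for 1–4 h, and read at OD490 against cell-free blanks.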

The test system of data set [15] is DU-145. Description: Cytotoxicity against human DU145 cells assessed as decrease in cell viability up to 8 uM after 48 hrs in presence of pan-caspase inhibitor QVD-OPh by MTS assay. The data set is classed as functional, cell-based. The essentials: as §5
The subject of data set [16] is JIMT-1. Description: Cytotoxicity against human JIMT1 cells assessed as decrease in cell viability up to 8 uM after 48 hrs in presence of pan-caspase inhibitor QVD-OPh by MTS assay. The data set is classed as functional, cell-based. The essentials:
as §5

For data set [17], the system named is JIMT-1. Description: Cytotoxicity against human JIMT1 cells assessed as decrease in cell viability up to 8 uM after 48 hrs in absence of pan-caspase inhibitor QVD-OPh by MTS assay. It counts as functional, cell-based. Summed up:
as §5

The subject of data set [18] is BT-474. The experiment in a line: Disruption of cancer stem cells spheroids derived from human BT474 cells at >=7.5 uM after 3 days by microscopic analysis. The data set is classed as functional, cell-based. Summed up:
as §3

Data set [19] relates to Erythrocyte. The experiment in a line: Induction of hemolysis in sheep erythrocytes at 30 uM after 30 mins by spectrophotometric analysis. The data set is classed as functional, Ovis aries.
Data set [20] deals with MIA PaCa-2. Description: Cytotoxicity against human MIAPaCa2 cells assessed as cell death at 7.5 uM after 48 hrs by MTS assay. The data set is classed as functional. Summed up: as §2
Data set [21] deals with DU-145. The experiment in a line: Cytotoxicity against human DU145 cells assessed as cell death at 7.5 uM after 48 hrs by MTS assay. It counts as functional. The essentials:
as §2

Data set [22] relates to BT-474. Description: Cytotoxicity against human BT474 cells assessed as cell death at 7.5 uM after 48 hrs by MTS assay. It counts as functional. The essentials:
as §2

Data set [23] deals with MDA-MB-231. The experiment in a line: Cytotoxicity against human MDA-MB-231 cells assessed as cell death at 7.5 uM after 48 hrs by MTS assay. The data set is classed as functional. The essentials:
as §2

Data set [24] concerns PC-3. Description: Cytotoxicity against human PC3 cells assessed as cell death at 7.5 uM after 48 hrs by MTS assay. The data set is classed as functional. The essentials:
as §2

The subject of data set [25] is JIMT-1. The experiment in a line: Cytotoxicity against human JIMT1 cells assessed as cell death at 7.5 uM after 48 hrs by MTS assay. It counts as functional. Summed up: as §2
In data set [26] the test system is BT-474. The experiment in a line: Disruption of cancer stem cells spheroids derived from human BT474 cells at >=5 uM after 3 days by microscopic analysis. It counts as functional, cell-based. The essentials:
as §3

Data set [27] deals with DU-145. The experiment in a line: Induction of cell death in human DU145 cells assessed as rounding up of cells at 6 uM after 6 hrs fluorescence microscopic analysis. The data set is classed as functional, cell-based. The essentials: (§6)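 DU-145 cells were incubated with compounds at 6 µM for 6 h. They were then stained with cell-impermeant ethidium homodimer-1 and examined by fluorescence microscopy for cell rounding and red DNA staining. Cells given 0.01% Triton X-100 for 10 min served as the lysis control.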

Data set [28] concerns JIMT-1. The experiment in a line: Induction of cell death in human JIMT1 cells assessed as rounding up of cells at 4 uM after 6 hrs by fluorescence microscopic analysis. The data set is classed as functional, cell-based.
Data set [29] is described as follows: Stability in bovine liver extracts assessed as bovine liver glycosidase mediated compound cleavage by TLC analysis. It counts as ADME, Bos taurus. The conditions noted are these: cattle. The essentials:
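A bovine liver glycosidase fraction in 0.05 M sodium citrate pH 5.0 was combined with 0.2 M citrate pH 4.4 buffer, substrate (30 mM stock) and Triton X-100 (10% stock) for solubilization. Controls were no enzyme and a β-D-glucose-based GAEL. After 1 h, methanol was added, the mixture was centrifuged, and the supernatant was analysed by TLC. Run in quadruplicate.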

The subject of data set [30] is DU-145. The experiment in a line: Induction of membrane lysis in human DU145 cells at 6 uM after 6 hrs by EthD-1 staining based fluorescence microscopic analysis. It counts as functional, cell-based. Summed up: as §6
In data set [31] the test system is JIMT-1. The experiment in a line: Induction of membrane lysis in human JIMT1 cells at 4 uM after 6 hrs by EthD-1 staining based fluorescence microscopic analysis. The data set is classed as functional, cell-based.
Data set [32] has as its system BXPC-3. The experiment in a line: Induction of cell death in human BxPC3 cells assessed as clear large vacuole formation at 5 uM after 4 hrs.

Active and inactive are the calls of the source. No cut-off for these calls is given here.

Take `CCCCCCCCCCCCCCCCOC[C@H](CO[C@H]1O[C@H](CO)[C@@H](O)[C@H](O)[C@H]1N)OC`: the CC50 in [1], in data set [2], in data set [3] and in data set [4] was 6 to 10.5 µM each time.

With `COc1cccc2c1C(=O)c1c(O)c3c(c(O)c1C2=O)C[C@@](O)(C(=O)CO)C[C@@H]3O[C@H]1C[C@H](N)[C@H](O)[C@H](C)O1.Cl` [DOXORUBICIN HYDROCHLORIDE], the Activity in data set [5], in data set [6], in data set [7], in [8], in [9] and in data set [10] was less than 90% each time. Further, the Activity in [12] was determined as 75%; in [13] it was 72%. The result in data set [11], in data set [15] and in data set [16] was inactive. Also, the outcome in data set [14] and in data set [17] was Active.

Consider `CCCCCCCCCCCCCCCCOC[C@H](CO[C@@H]1O[C@@H](CN)[C@H](O)[C@@H](O)[C@@H]1N)OC`, for which the CC50 in data set [1], in data set [2], in [3] and in [4] was 4 to 11 µM throughout. Besides, the result in [18], in data set [14], in data set [15], in [16] and in data set [17] was Active. Further, the Activity in data set [19] is less than 5%.

In the case of `CCCCCCCCCCCCCCCCOC[C@H](CO[C@@H]1O[C@@H](CN)[C@H](OCc2ccccc2)[C@@H](O)[C@@H]1N)OC`, the CC50 in [1], in [2], in data set [3] and in data set [4] was 2 to 6 µM each time. The Activity in data set [20], in [21], in data set [22], in data set [23], in data set [24] and in [25] was more than 95% throughout. The values for the Activity in data set [12] and in [19] were more than 95% and less than 5%, respectively. Besides, the result in [26], in data set [14], in [15], in data set [16], in data set [17] and in [27] was Active. Moreover, the outcome in data set [28] and in [32] was Active. In addition, the Stability entry in data set [29] was “Stable”. For the same molecule, the outcome in data set [30] and in [31] was inactive.
